The subject of data set [1] is HCMV (Towne-BAC-GFP strain). The format is cell-based, human cytomegalovirus. Conditions: HFF-1 cells pre-treated with 10 μM compound for 1 hour, HCMV MOI 3.0. In short, it runs like this:
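HFF-1 cells were grown in DMEM with 10% FBS, sodium pyruvate and L-glutamine at 37 °C, 5% CO2. They were pre-treated for 1 h with test compound or DMSO control, then infected with Towne-BAC-GFP HCMV. GFP-positive infected cells were quantified by fluorescence microscopy.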

Another data set relates to HFF-1 cells. Briefly: Cytotoxic assessment on HFF cells by trypan blue exclusion assay. As to conditions: 2× the IC50 concentrations, maintained on cells for 5 days. The format is cell-based, human. In short, it runs like this:
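Confluent HFF-1 cells (DMEM, 10% FBS, 37 °C, 5% CO2) were treated with test compound or left untreated, then infected with HCMV (MOI 3.0) or left uninfected. At day 5, cells were trypsinised and mixed 1:1 with 0.4% trypan blue. Percent viable cells was read on an automated cell counter. Three independent experiments, SEM.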

For the next data set, the system named is MDA MB 231 cells. The data set is described as follows: MDA MB 231 proliferation MTT assay. The format is cell-based. Conditions: for anti-proliferative effect in MDA MB 231: 100 μM, data not shown; for IC50: Homo sapiens, MDA-MB-231, 72 h, read-out: IC50 in MDA MB 231. In outline: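 MDA MB 231 cells (DMEM, 10% FBS, 37 °C, 5% CO2, split every 3–4 days) were plated at 2000 per well and incubated overnight, then the medium was replaced with test compound for 72 h. MTT was added for 4 h at 37 °C, and formazan was dissolved in DMSO. A570 was read with a 630 nm reference. IC50: 0.78–100 μM, non-linear regression of survival %.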
(In general: Formazan colour is commonly taken as a measure of viable cells.)

In data set [2] the test system is human glioblastoma cell line GBM6. The data set is described as follows: GBM6 proliferation MTT assay. The data set is classed as cell-based. Conditions: for anti-proliferative activity in GBM6: 100 μM, MTT 72 hours after treatment; for IC50: Homo sapiens. In short, it runs like this: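 GBM6 cells (DMEM, 10% FBS, 37 °C, 5% CO2) were plated at 1000 per well and incubated overnight, then the medium was replaced with test compound for 72 h. MTT was added for 4 h at 37 °C, and formazan was dissolved in DMSO. A570 was read with a 630 nm reference. Single-dose screen: n = 3, normalised to control. IC50: 0.78–100 μM, non-linear regression of survival %.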

The subject of data set [3] is HCMV (Towne-BAC-GFP) strain. As to conditions: read-out: reported IC50; reported value used to validate the assay; cited from earlier work.
[4] abbreviates: GBM6, 72 h, read-out: IC 50 in GBM6.
[5] abbreviates: GBM6, read-out: IC50 (highest cytotoxicity).

Where two headings read alike, the source gives them in different places.

`FC1C(c2ccc(Cl)cc2)=NOC12CCCO2` (stereo not drawn) [4d, 3-(4-Chlorophenyl)-4-fluoro-1,6-dioxa-2-azaspiro[4.4]non-2-ene]: the “reduction in GFP levels (mean fluorescence intensity, MFI)” value (“reduction in GFP levels” below) in data set [1] is listed as “significant reduction in MFI”. The “cytotoxicity on HFF cells” value in the data set on HFF-1 cells is given as “did not show significant cytotoxicity”.
Regarding `O=[N+]([O-])c1ccc(C2=NOC3(CCCO3)C2F)cc1` (stereo not drawn) [4h, 4-Fluoro-3-(4-nitrophenyl)-1,6-dioxa-2-azaspiro[4.4]non-2-ene], the “reduction in GFP levels” value in data set [1] is reported as “significant reduction in MFI”.
Turning to `FC1C(c2ccccc2)=NOC12CCCCO2` (stereo not drawn) [4i, 4-Fluoro-3-phenyl-1,6-dioxa-2-azaspiro[4.5]dec-2-ene], the “reduction in GFP levels” value in data set [1] is “significant reduction in MFI”.
With `FC1C(c2ccc(Br)cc2)=NOC12CCCCO2` (stereo not drawn) [4l, 3-(4-Bromophenyl)-4-fluoro-1,6-dioxa-2-azaspiro[4.5]dec-2-ene], the “anti-proliferative effect in MDA MB 231” value in the data set on MDA MB 231 cells is “highest anti-proliferative effect”. The results for the IC50 (in the data set with MDA MB 231 cells; in data set [2] (setting [4]); in data set [2] (setting [5])) were 68.2 µM, 36.1 µM and 36 to 80 µM, respectively. Moreover, in data set [2], the “anti-proliferative activity in GBM6” value is listed as “robust anti-proliferative activity”.
Take `FC1C(c2ccc(C(F)(F)F)cc2)=NOC12CCCCO2` (stereo not drawn) [4n, 4-Fluoro-3-(4-(trifluoromethyl)phenyl)-1,6-dioxa-2-azaspiro[4.5]dec-2-ene]: the “reduction in GFP levels” value in data set [1] is on record as “significant reduction in MFI”. In addition, the “cytotoxicity on HFF cells” value with HFF-1 cells is recorded as “did not show significant cytotoxicity”.
For the compound `O=[N+]([O-])c1ccc(C2=NOC3(CCCCO3)C2F)cc1` (stereo not drawn) [4o, 4-Fluoro-3-(4-nitrophenyl)-1,6-dioxa-2-azaspiro[4.5]dec-2-ene], the “reduction in GFP levels” value in data set [1] was “significant reduction in MFI”.
In the case of `O=C1CCC2(ON=C(c3c(Cl)cccc3Cl)C2F)O1` (stereo not drawn) [5f, 3-(2,6-Dichlorophenyl)-4-fluoro-1,6-dioxa-2-azaspiro[4.4]non-2-en-7-one], in the data set on MDA MB 231 cells, the “anti-proliferative effect in MDA MB 231” value is “highest anti-proliferative effect”. The IC50 is 79.8 µM with MDA MB 231 cells, 43.2 µM in data set [2] (setting [4]) and 36 to 80 µM in data set [2] (setting [5]). For the same compound, in data set [2], the “anti-proliferative activity in GBM6” value was “robust anti-proliferative activity”.
For `Nc1nc(O)c2ncn(COC(CO)CO)c2n1` [GCV, ganciclovir], in data set [3], the IC50 was 5.2 µM.

The values are drawn from publication PMC9056317 (RSC Advances, 2020).
